{
  "source": "ChEMBL document CHEMBL3751813",
  "about": "“Nonpeptidic Amphiphilic Xanthone Derivatives: Structure-Activity Relationship and Membrane-Targeting Properties” (J Med Chem, 2016)",
  "key": {"Staphylococcus aureus [1]": {"tested_on": "Staphylococcus aureus", "experiment": "Antibacterial activity against clinical isolates of Staphylococcus aureus DM4001R after 24 hrs by […]", "format": "functional"}, "Staphylococcus aureus [2]": {"tested_on": "Staphylococcus aureus", "experiment": "Antibacterial activity against clinical isolates of methicillin-resistant Staphylococcus aureus DM9808R after 24 hrs by […]", "format": "functional"}, "Staphylococcus aureus [3]": {"tested_on": "Staphylococcus aureus", "experiment": "Antibacterial activity against clinical isolates of methicillin-resistant Staphylococcus aureus DM21455 after 24 hrs by […]", "format": "functional", "settings": "DM21455, 24 h"}, "Bacillus cereus": {"tested_on": "Bacillus cereus", "experiment": "Antibacterial activity against clinical isolates of Bacillus cereus ATCC 11778 after 24 hrs by […]", "format": "functional", "settings": "ATCC 11778, 24 h"}, "[4]": {"experiment": "Hemolytic activity against New Zealand white rabbit RBC after 1 hr by microplate reader analysis", "format": "ADME, cell-based, Oryctolagus cuniculus, Erythrocyte", "settings": "rabbit red blood cells", "in_short": "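Rabbit RBCs spun from serum at 3,000 rpm for 10 min and washed twice in PBS. Mixed with compound in DMF at 4% v/v RBCs, 1 h at 37 °C. After centrifugation, hemoglobin in the supernatant read at 576 nm. 2% Triton X-100 was the positive control and 1% DMF the negative control.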"}, "[5]": {"experiment": "Selectivity index, ratio of HC50 for hemolytic activity against New Zealand white rabbit RBC to MIC for clinical isolates of Staphylococcus aureus DM4001"}, "[6]": {"experiment": "Membrane permeabilization activity assessed as release of calcein from DOPE/DOPG liposomes at lipid:compound ratio of 8 incubated for 30 mins by fluorescence assay", "format": "ADME", "settings": "0.5 h", "in_short": "(§1)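 Freeze-thawed, extruded, then gel-filtered. Final lipid 50 µM with compound added from DMF (<0.2%). Fluorescence at ex 490/em 520 nm over 30 min; 0.1% Triton X-100 defined 100% lysis.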"}, "[7]": {"experiment": "Membrane permeabilization activity assessed as release of calcein from DOPE/DOPG liposomes at lipid:compound ratio of 16 incubated for 30 mins by fluorescence assay", "format": "ADME", "settings": "0.5 h", "in_short": "as §1"}, "Staphylococcus aureus [8]": {"tested_on": "Staphylococcus aureus", "experiment": "Induction of membrane permeabilization in clinical isolates of Staphylococcus aureus DM4001 at MIC by SYTOX green uptake assay", "format": "functional", "in_short": "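Exponential-phase cells washed twice in 20 mM PBS pH 7 and adjusted to OD620 0.09. Given 3 µM SYTOX Green and kept in the dark until fluorescence was stable, then compound added. Fluorescence followed in a stirred cuvette at ex 504/em 523 nm. Melittin 10 µg/mL was the positive control. Run at least twice; one run reported.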"}, "Staphylococcus aureus [9]": {"tested_on": "Staphylococcus aureus", "experiment": "Induction of membrane permeabilization in clinical isolates of Staphylococcus aureus DM4001 assessed as ATP leakage at MIC incubated for 10 mins by firefly luciferase based luminometry analysis", "format": "functional", "in_short": "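Exponential-phase cells washed twice in 20 mM PBS pH 7 and set to OD620 0.3. Exposed 10 min at 37 °C, then spun at 4000 rpm for 5 min. Supernatant mixed with luciferase reagent (1 mM DTT, 0.5 mM D-luciferin, 1.25 µg/mL firefly luciferase). Luminescence read over 30 cycles.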"}, "Staphylococcus aureus [10]": {"tested_on": "Staphylococcus aureus", "experiment": "Bactericidal activity against clinical isolates of Staphylococcus aureus DM4001 assessed as log reduction in viability at 4 times MIC measured over 30 mins by time kill kinetic study", "format": "functional", "in_short": "(§2)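 Cells from colonies on an 18–22 h TSA plate, suspended in 0.31 mM phosphate buffer pH 7.2 at 10^5–10^6 CFU/mL. Dosed at 1×, 2× and 4× MIC at 35 °C. Aliquots taken at 10 min, 30 min, 1 h, 2 h and 5 h, diluted ten-fold serially, spread on MHA and counted after 48–72 h at 35 °C. Detection limit 100 CFU/mL. Bactericidal means a 3-log drop versus untreated control.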"}, "Staphylococcus aureus [11]": {"tested_on": "Staphylococcus aureus", "experiment": "Bactericidal activity against clinical isolates of Staphylococcus aureus DM4001 assessed as log reduction in viability at 2 times MIC measured over 300 mins by time kill kinetic study", "format": "functional", "in_short": "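Colonies from 18–22 h TSA plates suspended in 0.31 mM phosphate buffer pH 7.2 at 10^5–10^6 CFU/mL. Treated at 1×, 2× and 4× MIC at 35 °C, sampled at 10 min, 30 min, 1 h, 2 h and 5 h. Ten-fold dilutions spread on MHA, 35 °C for 48–72 h, colonies counted. Detection limit 100 CFU/mL; bactericidal means 3-log drop versus untreated.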"}, "[12]": {"experiment": "Cytotoxicity in human corneal fibroblasts assessed as cell viability at 0.5 times MIC incubated for 4 hrs by luminescent cell viability assay relative to control", "design": "species or system Corneal fibroblast", "settings": "read-out: Activity", "in_short": "(§3)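 Cells plated at 10,000 per well and exposed 4 h in 100 µL. Plate equilibrated to 22 °C for 30 min, then read with CellTiter-Glo luminescence. 1% Triton X-100 set minimal viability and 0.5% DMF served as negative control. Viability computed relative to these controls.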"}, "[13]": {"experiment": "Cytotoxicity in human corneal fibroblasts assessed as cell viability at MIC incubated for 4 hrs by luminescent cell viability assay relative to control", "design": "species or system Corneal fibroblast", "settings": "read-out: Activity", "in_short": "as §3"}, "[14]": {"experiment": "Cytotoxicity in human corneal fibroblasts assessed as cell viability at 2 times MIC incubated for 4 hrs by luminescent cell viability assay relative to control", "design": "species or system Corneal fibroblast", "settings": "read-out: Activity", "in_short": "as §3"}, "[15]": {"experiment": "Cytotoxicity in human corneal fibroblasts assessed as cell viability at 4 times MIC incubated for 4 hrs by luminescent cell viability assay relative to control", "design": "species or system Corneal fibroblast", "settings": "read-out: Activity", "in_short": "as §3"}, "[16]": {"experiment": "Cytotoxicity in human corneal fibroblasts at 0.5 times MIC incubated for 4 hrs by LDH release assay relative to control", "settings": "corneal fibroblast"}, "[17]": {"experiment": "Cytotoxicity in human corneal fibroblasts at MIC incubated for 4 hrs by LDH release assay relative to control", "settings": "corneal fibroblast"}, "[18]": {"experiment": "Cytotoxicity in human corneal fibroblasts at 2 times MIC incubated for 4 hrs by LDH release assay relative to control", "settings": "corneal fibroblast"}, "[19]": {"experiment": "Cytotoxicity in human corneal fibroblasts at 4 times MIC incubated for 4 hrs by LDH release assay relative to control", "settings": "corneal fibroblast"}, "Staphylococcus aureus [20]": {"tested_on": "Staphylococcus aureus", "experiment": "Bactericidal activity against clinical isolates of Staphylococcus aureus DM4001 at 4 times MIC measured over 30 mins by time kill kinetic study", "format": "functional", "in_short": "as §2"}, "Staphylococcus aureus [21]": {"tested_on": "Staphylococcus aureus", "experiment": "Bactericidal activity against clinical isolates of Staphylococcus aureus DM4001 at 2 times MIC measured over 300 mins by time kill kinetic study", "format": "functional", "in_short": "as §2"}},
  "data": [
    {"smiles": "CCN(CC)CCCCOc1cc2oc3cc(OCCCCN(CC)CC)c(OC)c(CCC(C)C)c3c(=O)c2c(O)c1CCC(C)C", "values": [
      {"measurement": "MIC", "setting": "Staphylococcus aureus [1]", "result": 3.12, "unit": "µg/mL"},
      {"measurement": "MIC", "setting": "Staphylococcus aureus [2]", "result": 12.5, "unit": "µg/mL"},
      {"measurement": "MIC", "setting": "Staphylococcus aureus [3]", "result": 25, "unit": "µg/mL"},
      {"measurement": "MIC", "setting": "Bacillus cereus", "result": 25, "unit": "µg/mL"},
      {"measurement": "HC50 at 1 h", "setting": "[4]", "result": 48.6, "unit": "µg/mL"},
      {"measurement": "Selectivity ratio", "setting": "[5]", "result": 15.6},
      {"measurement": "Activity", "setting": "[6]", "result": 58.6, "unit": "%"},
      {"measurement": "Activity", "setting": "[7]", "result": 20.1, "unit": "%"}
    ]},
    {"smiles": "COc1c(OCCCCN)cc2oc3cc(OCCCCN)c(CC=C(C)C)c(O)c3c(=O)c2c1CC=C(C)C", "values": [
      {"measurement": "MIC", "setting": "Staphylococcus aureus [1]", "result": 1.56, "unit": "µg/mL"},
      {"measurement": "MIC", "setting": "Staphylococcus aureus [2]", "result": 3.12, "unit": "µg/mL"},
      {"measurement": "MIC", "setting": "Staphylococcus aureus [3]", "result": 1.56, "unit": "µg/mL"},
      {"measurement": "MIC", "setting": "Bacillus cereus", "result": 3.12, "unit": "µg/mL"},
      {"measurement": "HC50 at 1 h", "setting": "[4]", "result": 80.2, "unit": "µg/mL"},
      {"measurement": "Selectivity ratio", "setting": "[5]", "result": 51.4},
      {"measurement": "Activity", "setting": "Staphylococcus aureus [8]", "result": 1497, "unit": "cps"},
      {"measurement": "Activity", "setting": "Staphylococcus aureus [9]", "result": 210, "unit": "nM"},
      {"measurement": "LCK", "setting": "Staphylococcus aureus [10]", "result": 3},
      {"measurement": "LCK", "setting": "Staphylococcus aureus [11]", "result": 3},
      {"measurement": "viability at 4 h, 0.5 times MIC", "setting": "[12]", "result": 98.5, "unit": "%"},
      {"measurement": "viability at 4 h, 1 times MIC", "setting": "[13]", "result": 91.7, "unit": "%"},
      {"measurement": "viability at 4 h, 2 times MIC", "setting": "[14]", "result": 90.7, "unit": "%"},
      {"measurement": "viability at 4 h, 4 times MIC", "setting": "[15]", "result": 90.3, "unit": "%"},
      {"measurement": "Activity", "setting": "[16]", "result": -0.7, "unit": "%"},
      {"measurement": "Activity", "setting": "[17]", "result": -1, "unit": "%"},
      {"measurement": "Activity", "setting": "[18]", "result": -0.5, "unit": "%"},
      {"measurement": "Activity", "setting": "[19]", "result": 0.9, "unit": "%"},
      {"measurement": "Activity", "setting": "Staphylococcus aureus [20]", "result": 99.9, "unit": "%"},
      {"measurement": "Activity", "setting": "Staphylococcus aureus [21]", "result": 99.9, "unit": "%"}
    ]}
  ]
}
